Results on four molecules are retold here after ChEMBL document CHEMBL4138064, “Diazabicyclo analogues of maraviroc: synthesis, modeling, NMR studies and antiviral activity” (Medchemcomm, 2017).

Series [1] concerns Human immunodeficiency virus 1. Kind of series: Antiviral activity against CCR5-dependent HIV1 clade B isolate PVO infected in human TZM-bl cells assessed as reduction in virus infection incubated for 72 hrs by luciferase reporter gene based viral neutralization assay. Type of series: functional, organism-based. The method in brief: (§1)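 Single-round infection of TZM-bl cells with env-pseudotyped virus at 200 TCID50, preincubated 1 h at 37 °C with serial compound dilutions (10 to 0.001 μM) in D-MEM with 10% FBS. TZM-bl cells (10^4/well) carrying 15 μg/mL DEAE-dextran were then added and cultured 48 and 72 h at 37 °C, 5% CO2. Luciferase RLU were read in four replicates per point. IC90 was the 90% RLU drop versus virus-only wells, minus cell-only background.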

In series [2] the test system is Human immunodeficiency virus 1. The series can be described thus: Antiviral activity against CCR5-dependent HIV1 clade B isolate QH0692 infected in human TZM-bl cells assessed as reduction in virus infection incubated for 48 hrs by luciferase reporter gene based viral neutralization assay. Type of series: functional. Particulars: Human immunodeficiency virus 1, clade B isolate QH0692, TZM-bl. Put shortly: (§2)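 Env-pseudotyped viruses made in 293T cells by proviral DNA transfection and titred by luciferase in TZM-bl cells. 200 TCID50 of virus preincubated 1 h at 37 °C with serially diluted compound (10 to 0.001 μM) in D-MEM/10% FBS. 10^4 TZM-bl cells per well with 15 μg/mL DEAE-dextran were then added, 37 °C, 48 h and 72 h. Four replicates per point. Luciferase read-out.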

In series [3] the test system is Human immunodeficiency virus 1. Kind of series: Antiviral activity against CCR5-dependent HIV1 clade B isolate QH0692 infected in human TZM-bl cells assessed as reduction in virus infection incubated for 72 hrs by luciferase reporter gene based viral neutralization assay. It counts as functional, organism-based. Put shortly: as §1
Series [4] relates to Human immunodeficiency virus 1. The series can be described thus: Antiviral activity against CCR5-dependent HIV1 SF162 infected in human TZM-bl cells assessed as reduction in virus infection incubated for 72 hrs by luciferase reporter gene based viral neutralization assay. Type of series: functional, organism-based. Put shortly:
as §1

Series [5] relates to Human immunodeficiency virus 1. The series can be described thus: Antiviral activity against CCR5-dependent HIV1 SF162 infected in human TZM-bl cells assessed as reduction in virus infection incubated for 48 hrs by luciferase reporter gene based viral neutralization assay. Type of series: functional. The note with it: Human immunodeficiency virus 1, SF162, TZM-bl. Put shortly: as §2

Series [6] has as its system Human immunodeficiency virus 1. The series can be described thus: Antiviral activity against CCR5-dependent HIV1 clade B isolate PVO infected in human TZM-bl cells assessed as reduction in virus infection incubated for 48 hrs by luciferase reporter gene based viral neutralization assay. The note with it: Human immunodeficiency virus 1, clade B isolate PVO. Type of series: functional. The method in brief:
as §2

Series [7] concerns Human immunodeficiency virus 1. The series can be described thus: Antiviral activity against CCR5-dependent HIV1 clade B isolate 6535 infected in human TZM-bl cells assessed as reduction in virus infection incubated for 72 hrs by luciferase reporter gene based viral neutralization assay. It counts as functional, organism-based. Put shortly: as §1
For series [8], the system named is Vesicular stomatitis virus. The series can be described thus: Antiviral activity against VSV G SVA.MLV#922 infected in human TZM-bl cells assessed as reduction in virus infection incubated for 72 hrs by luciferase reporter gene based viral neutralization assay. Type of series: functional, organism-based. The method in brief:
as §2

Series [9] relates to Human immunodeficiency virus 1. Kind of series: Antiviral activity against CCR5-dependent HIV1 clade B isolate AC10 infected in human TZM-bl cells assessed as reduction in virus infection incubated for 48 hrs by luciferase reporter gene based viral neutralization assay. The note with it: Human immunodeficiency virus 1, clade B isolate AC10, 48 h. It counts as functional. Put shortly:
as §2

Series [10] concerns Human immunodeficiency virus 1. Kind of series: Antiviral activity against CCR5-dependent HIV1 clade B isolate AC10 infected in human TZM-bl cells assessed as reduction in virus infection incubated for 72 hrs by luciferase reporter gene based viral neutralization assay. Type of series: functional, organism-based. Put shortly:
as §1

For series [11], the system named is Human immunodeficiency virus 1. The series can be described thus: Antiviral activity against CCR5-dependent HIV1 clade B isolate 6535 infected in human TZM-bl cells assessed as reduction in virus infection incubated for 48 hrs by luciferase reporter gene based viral neutralization assay. It counts as functional. The note with it: Human immunodeficiency virus 1, clade B isolate 6535, TZM-bl. The method in brief: as §2

For series [12], the system named is Vesicular stomatitis virus. The series can be described thus: Antiviral activity against VSV G SVA.MLV#922 infected in human TZM-bl cells assessed as reduction in virus infection incubated for 48 hrs by luciferase reporter gene based viral neutralization assay. Type of series: functional. The note with it: G SVA.MLV#922, TZM-bl. The method in brief:
as §2

The test system of series [13] is Human immunodeficiency virus 1. Kind of series: Antiviral activity against CCR5-dependent HIV1 cladC isolate ZM214 infected in human TZM-bl cells assessed as reduction in virus infection incubated for 72 hrs by luciferase reporter gene based viral neutralization assay. Type of series: functional, organism-based. Put shortly: as §1
In series [14] the test system is Human immunodeficiency virus 1. Kind of series: Antiviral activity against CXCR4-dependent HIV1 HXB2 infected in human TZM-bl cells assessed as reduction in virus infection incubated for 72 hrs by luciferase reporter gene based viral neutralization assay. It counts as functional, organism-based. Put shortly: as §1
In series [15] the test system is Human immunodeficiency virus 1. The series can be described thus: Antiviral activity against CXCR4-dependent HIV1 HXB2 infected in human TZM-bl cells assessed as reduction in virus infection incubated for 48 hrs by luciferase reporter gene based viral neutralization assay. Type of series: functional. Particulars: Human immunodeficiency virus 1, HXB2, TZM-bl. Put shortly: as §2

Series [16] relates to Human immunodeficiency virus 1. The series can be described thus: Antiviral activity against CCR5-dependent HIV1 cladC isolate ZM214 infected in human TZM-bl cells assessed as reduction in virus infection incubated for 48 hrs by luciferase reporter gene based viral neutralization assay. It counts as functional. The note with it: Human immunodeficiency virus 1, cladC isolate ZM214, TZM-bl. Put shortly: as §2

Series [17] relates to TZM. Kind of series: Toxicity in human TZM-bl cells assessed as reduction in cell proliferation at 10 uM incubated for 72 hrs by trypan blue staining based assay.
Series [18] has as its system TZM. The series can be described thus: Toxicity in human TZM-bl cells assessed as reduction in cell proliferation at 10 uM incubated for 48 hrs by trypan blue staining based assay.

The source made the active and inactive calls. The calls are words filed in the database; no cut-off is given here.

For the molecule `Cc1nnc(C(C)C)n1[C@H]1C[C@H]2CC[C@@H](C1)N2CC[C@H](NC(=O)C1CCC(F)(F)CC1)c1ccccc1` [MARAVIROC], the outcome in series [1], in [3], in [4], in series [7], in series [8] and in [10] was Active. The outcome in series [13] and in series [14] was Active. The IC90 in series [2] is 80 to 470 nM; in series [5], 80 to 470 nM; in series [6] it was 80 to 470 nM; in series [9], 80 to 470 nM; in series [11] it was 80 to 470 nM; in [12], greater than 10000 nM. The IC90 in series [15] is greater than 10000 nM; in [16] it was 80 to 470 nM.

As to `Cc1nnc(C(C)C)n1N1CC2CCC(C1)N2CC[C@H](NC(=O)C1CCC(F)(F)CC1)c1ccccc1`, the outcome in series [1], in [3], in series [4], in [7], in series [8] and in series [10] was Active. Further, the outcome in series [13] and in series [14] was Active. Moreover, the IC90 in [2] was 20 to 1520 nM; in series [5], 20 to 1520 nM; in [6], 20 to 1520 nM; in series [9], 20 to 1520 nM; in series [11], 20 to 1520 nM; in series [12] it was greater than 10000 nM. The results for the IC90 in [15] and in [16] were greater than 10000 nM and 20 to 1520 nM, respectively. Also, the Activity result in the series on TZM [17] and in the series on TZM [18] was “Non-Toxic” each time.

`Cc1nnc(C(C)C)n1N1CC2CCCC(C1)N2CC[C@H](NC(=O)C1CCC(F)(F)CC1)c1ccccc1`: the result in series [1], in [3], in [4], in [7], in series [8] and in series [10] was Active. Besides, the outcome in [13] and in series [14] was Active. Further, the IC90 in series [2] is 90 to 3540 nM; in [5], 90 to 3540 nM; in series [6] it was 90 to 3540 nM; in series [9] it was 90 to 3540 nM; in [11], 90 to 3540 nM; in series [12], greater than 10000 nM. The IC90 in series [15] is greater than 10000 nM; in [16], 90 to 3540 nM. The Activity entry with TZM [17] and in the series with TZM [18] was “Non-Toxic” each time.

With `Cc1nnc(C(C)C)n1[C@@H]1C[C@H]2CC[C@@H](C1)N2CC[C@H](NC(=O)C1CCC(F)(F)CC1)c1ccccc1` [MARAVIROC], the Activity entry with TZM [17] and in the series with TZM [18] was “Non-Toxic” in each case.
